Assay results pooled from the literature.

Structure (SMILES)	test	system	conditions	quantity	result
C[C@]12CCCN1CC1=NNC(=O)c3cc(F)cc4[nH]c2c1c34		male Sprague-Dawley rat, brain	intravenous, 1 mg/kg	unbound tissue/plasma ratio	0.134
CC[C@H](C)[C@H](NC(=O)[C@H](CO)NC(=O)[C@H](CCCNC(=N)N)NC(C)=O)C(=O)N[C@H]1CSSC[C@@H](C(=O)N[C@H](C(N)=O)[C@@H](C)O)NC(=O)[C@H](CCCNC(=N)N)NC(=O)[C@H](Cc2c[nH]cn2)NC(=O)[C@H](C)NC(=O)CNC(=O)[C@H](Cc2c[nH]c3ccccc23)NC(=O)[C@H](CC(=O)O)NC(=O)[C@H](CCC(N)=O)NC(=O)[C@H](Cc2cn(C)c3ccccc23)NC(=O)[C@H](C(C)C)NC1=O	absorbance	water		thermodynamic solubility	> 500 µM
CC(C)S(=O)(=O)c1ccc(S(=O)(=O)N2CCC[C@@H](C(=O)N3CCC(F)(F)CC3)C2)cc1	general toxicity	mouse	oral	MTD	10 mg/kg
C=C1C[C@H](O)[C@H](Br)C(C)(C)[C@@]12CCC(C)=C(Cl)C2	general toxicity	female CD-1 mouse	intraperitoneal, single dose	MTD	65 mg/kg
O=C(NCCN1CCCC1)c1cc(-c2ccc(CN3CCOCC3)cc2)nc2ccc(F)cc12		male beagle dog, blood	oral, 3 mg/kg	Tmax	4 h
CCn1c(=O)c(-c2cc(NC(=O)Nc3ccccc3)c(F)cc2Br)cc2cnc(NC)cc21		beagle dog, plasma	oral, 5 mg/kg, single dose	Tmax	2.25 h
CC[C@H](C)[C@H](NC(=O)[C@H](Cc1ccccc1)NC(=O)[C@H](Cc1ccc(O)cc1)NC(=O)[C@@H]1CCCN1C(=O)[C@@H](N)Cc1ccc(O)cc1)C(=O)N[C@H](CCCCN)C(=O)N[C@@H](CC(C)C)C(=O)NCC(=O)N[C@H](CCCCN)C(=O)NCC(=O)N[C@@H](CCC(=O)O)C(=O)N[C@H](C(=O)N[C@@H](CC(N)=O)C(=O)N[C@@H](CC(C)C)[C@@H](O)CC(=O)N[C@H](C(=O)N[C@@H](C)C(=O)N[C@@H](CCC(=O)O)C(=O)N1CCC[C@@H]1C(=O)N[C@@H](CCCCNC(=O)CCC(=O)O[C@H]1CC[C@@]2(C)C(=CC[C@H]3[C@@H]4CC[C@H]([C@H](C)CCCC(C)C)[C@@]4(C)CC[C@@H]32)C1)C(N)=O)C(C)C)C(C)C		aqueous buffer	pH 6.5	thermodynamic solubility	55 µg/mL
CCCC(CCC)C(=O)OCC1(CO)C/C(=C\c2ccc(C(F)(F)F)cc2)C(=O)O1 (centres unmarked)	general toxicity	nude mouse	intraperitoneal	MTD	12 mg/kg/day
Cn1nc(C(F)(F)F)cc1-c1ccc(OCc2ccc(Cl)cc2)c(-c2cc(C(F)(F)F)cc(C(F)(F)F)c2)c1O	general toxicity	CD-1 mouse	oral	MTD	240 mg/kg/day
CC[C@H](C)[C@H](NC(=O)[C@H](Cc1ccccc1)NC(=O)[C@H](Cc1ccc(O)cc1)NC(=O)[C@@H]1CCCN1C(=O)[C@@H](N)Cc1ccc(O)cc1)C(=O)N1CCC[C@H]1C(=O)N[C@@H](CC(C)C)C(=O)NCC(=O)NCC(=O)N[C@H](CCCCN)C(=O)N[C@@H](CCC(=O)O)C(=O)N[C@H](C(=O)N[C@@H](CC(N)=O)C(=O)N[C@@H](CC(C)C)[C@@H](O)CC(=O)N[C@H](C(=O)N[C@@H](C)C(=O)N[C@@H](CCC(=O)O)C(=O)N1CCC[C@@H]1C(=O)N[C@@H](CCCCNC(=O)CCC(=O)O[C@H]1CC[C@@]2(C)C(=CC[C@H]3[C@@H]4CC[C@H]([C@H](C)CCCC(C)C)[C@@]4(C)CC[C@@H]32)C1)C(N)=O)C(C)C)C(C)C		aqueous buffer	pH 6.5	thermodynamic solubility	< 1 µg/mL
CC[C@@H]1CN(C(=O)NCC(F)(F)F)C[C@@H]1c1cnc2cnc3[nH]ccc3n12		beagle dog, plasma	oral, 1 mg/kg, single dose	MRT(0-inf)	11.6 h
CC[C@H](C)[C@H](NC(=O)[C@H](Cc1ccccc1)NC(=O)[C@H](Cc1ccc(O)cc1)NC(=O)[C@@H]1CCCN1C(=O)[C@@H](N)Cc1ccc(O)cc1)C(=O)N1CCC[C@H]1C(=O)N[C@@H](CC(C)C)C(=O)NCC(=O)N[C@H](CCCCN)C(=O)NCC(=O)N[C@@H](CCC(=O)O)C(=O)N[C@H](C(=O)N[C@@H](CC(N)=O)C(=O)N[C@@H](CC(C)C)[C@@H](O)CC(=O)N[C@H](C(=O)N[C@@H](C)C(=O)N[C@@H](CCC(=O)O)C(=O)N1CCC[C@@H]1C(=O)N[C@@H](CCCCNC(=O)CCC(=O)O[C@H]1CC[C@@]2(C)C(=CC[C@H]3[C@@H]4CC[C@H]([C@H](C)CCCC(C)C)[C@@]4(C)CC[C@@H]32)C1)C(N)=O)C(C)C)C(C)C		aqueous buffer	pH 6.5	thermodynamic solubility	11 µg/mL
Cc1cc(Nc2ccc(S(F)(F)(F)(F)F)cc2)n2nc(C(C)(F)F)nc2n1	general toxicity	mouse	oral, multiple doses	MTD	> 200 mg/kg
N#C[C@@]1(c2ccc3c(N)ncnn23)O[C@H](CO)[C@@H](O)[C@H]1O		dog, plasma	intravenous, 2 mg/kg	MRT(0-inf)	3.93 h
